Data: ChEMBL document CHEMBL1131482 (J Med Chem, 1998)
Active and inactive are the calls of the source.

Key:
Mus musculus [1] = assay: Licking latency was measured after 30 min treatment (at dose=50 mg/kg) by using mouse hot plate test; format: functional
Procedure, shortened: (§1)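 Male Swiss-Webster mice (22-28 g), 23 ± 1 °C, 12-h light/dark cycle, food and water ad libitum. Hot plate at 52.5 ± 0.1 °C with licking latency as read-out and 45 s cutoff. Mice with pre-drug latency below 12 or over 18 s were rejected. Compounds given sc, 5-12 mice per test. Significance was assessed by Dunnett's two-tailed test, P < 0.05.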

Mus musculus [2] = assay: MNTD:Maximal nontoxic dose of the compound, done on mouse; sc; format: functional
Procedure, shortened: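 Male Swiss-Webster mice dosed sc. The value is the highest dose causing no visible behavioural change (tremors, convulsions, hypomotility etc.), so that treated mice could not be told apart from untreated ones. Behaviour was scored by the Irwin method in groups of at least 10 animals.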

Mus musculus [3] = assay: MAD: minimal dose able to induce a statistically significant increase of the pain threshold, done on mouse; sc; IA = inactive; format: functional, organism-based
Procedure, shortened: (§2)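 Mouse hot plate test (52.5 ± 0.1 °C, 45 s cutoff) after sc dosing, in male Swiss-Webster mice. The value is the lowest dose giving a statistically significant rise in pain threshold. Dunnett's two-tailed test compared treated mice at maximum reaction time with pretest time, P < 0.05.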

Mus musculus [4] = assay: Licking latency was measured before treatment (at dose=50 mg/kg) by using mouse hot plate test; format: functional
Procedure, shortened: (§3)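 Male Swiss-Webster mice (22-28 g), 23 ± 1 °C, 12-h light/dark cycle. Hot plate at 52.5 ± 0.1 °C. Mice with pre-drug licking latency below 12 s or over 18 s were rejected. Cutoff 45 s. Compound given sc; latency read before dosing and at 15, 30 and 45 min. 5-12 mice per test.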

Mus musculus [5] = assay: Licking latency was measured after 15 min treatment (at dose=50 mg/kg) by using mouse hot plate test; format: functional; procedure, shortened: as §1
Mus musculus [6] = assay: Licking latency was measured after 45 min treatment (at dose=50 mg/kg) by using mouse hot plate test; format: functional; procedure, shortened: as §1
Mus musculus [7] = organism: Mus musculus; assay: Analgesic efficacy is expressed as percentage of that epibatidine, done on mouse.; format: functional
Mus musculus [8] = organism: Mus musculus; assay: Analgesic efficacy is expressed as percentage of that morphine, done on mouse.; format: functional
Mus musculus [9] = assay: MAD: minimal dose able to induce a statistically significant increase of the pain threshold, done on mouse; sc; format: functional; procedure, shortened: as §2
Mus musculus [10] = assay: Licking latency was measured after 45 min treatment (at dose=25 mg/kg) by using mouse hot plate test; format: functional; procedure, shortened: as §1
Mus musculus [11] = assay: Licking latency was measured after 15 min treatment (at dose=5 mg/kg) by using mouse hot plate test; format: functional; procedure, shortened: as §1
Mus musculus [12] = assay: Licking latency was measured after 15 min treatment (at dose=25 mg/kg) by using mouse hot plate test; format: functional; procedure, shortened: as §1
Mus musculus [13] = assay: Licking latency was measured after 45 min treatment (at dose=5 mg/kg) by using mouse hot plate test; format: functional; procedure, shortened: as §1
Mus musculus [14] = assay: Licking latency was measured after 30 min treatment (at dose=25 mg/kg) by using mouse hot plate test; format: functional; procedure, shortened: as §1
Mus musculus [15] = assay: Licking latency was measured before treatment (at dose=5 mg/kg) by using mouse hot plate test; format: functional; procedure, shortened: as §3
Mus musculus [16] = assay: Licking latency was measured before treatment (at dose=25 mg/kg) by using mouse hot plate test; format: functional; procedure, shortened: as §1
Mus musculus [17] = assay: Licking latency was measured after 30 min treatment (at dose=5 mg/kg) by using mouse hot plate test; format: functional; procedure, shortened: as §1
Mus musculus [18] = assay: Licking latency was measured after 30 min treatment (at dose=25 mg/kg) by using mouse hot plate test (*P<0.01); format: functional; procedure, shortened: as §1
Mus musculus [19] = assay: Licking latency was measured before treatment (at dose=15 mg/kg) by using mouse hot plate test; format: functional; procedure, shortened: as §1
Mus musculus [20] = assay: Licking latency was measured after 15 min treatment (at dose=15 mg/kg) by using mouse hot plate test (*P<0.01); format: functional; procedure, shortened: as §1
Mus musculus [21] = assay: Licking latency was measured after 15 min treatment (at dose=10 mg/kg) by using mouse hot plate test; format: functional; procedure, shortened: as §1
Mus musculus [22] = assay: Licking latency was measured after 15 min treatment (at dose=25 mg/kg) by using mouse hot plate test (*P<0.01); format: functional; procedure, shortened: as §1
Mus musculus [23] = assay: Licking latency was measured after 45 min treatment (at dose=15 mg/kg) by using mouse hot plate test (*P<0.01); format: functional; procedure, shortened: as §1
Mus musculus [24] = assay: Licking latency was measured after 30 min treatment (at dose=10 mg/kg) by using mouse hot plate test; format: functional; procedure, shortened: as §1
Mus musculus [25] = assay: Licking latency was measured after 30 min treatment (at dose=15 mg/kg) by using mouse hot plate test (*P<0.01); format: functional; procedure, shortened: as §1
Mus musculus [26] = assay: Licking latency was measured before treatment (at dose=10 mg/kg) by using mouse hot plate test; format: functional; procedure, shortened: as §1
Mus musculus [27] = assay: Licking latency was measured after 45 min treatment (at dose=10 mg/kg) by using mouse hot plate test; format: functional; procedure, shortened: as §1
Mus musculus [28] = assay: Licking latency was measured after 45 min treatment (at dose=25 mg/kg) by using mouse hot plate test (*P<0.01); format: functional; procedure, shortened: as §1
Mus musculus [29] = assay: Licking latency was measured after 45 min treatment (at dose=40 mg/kg) by using mouse hot plate test; format: functional; procedure, shortened: as §1
Mus musculus [30] = assay: Licking latency was measured after 45 min treatment (at dose=20 mg/kg) by using mouse hot plate test; format: functional; procedure, shortened: as §1
Mus musculus [31] = assay: Licking latency was measured before treatment (at dose=40 mg/kg) by using mouse hot plate test; format: functional; procedure, shortened: as §3
Mus musculus [32] = assay: MAD: minimal dose able to induce a statistically significant increase of the pain threshold, done on mouse; sc; IA= inactive; format: functional, organism-based; procedure, shortened: as §2
Mus musculus [33] = assay: Licking latency was measured after 30 min treatment (at dose=40 mg/kg) by using mouse hot plate test; format: functional; procedure, shortened: as §1
Mus musculus [34] = assay: Licking latency was measured after 30 min treatment (at dose=20 mg/kg) by using mouse hot plate test; format: functional; procedure, shortened: as §1
Mus musculus [35] = assay: Licking latency was measured before treatment (at dose=20 mg/kg) by using mouse hot plate test; format: functional; procedure, shortened: as §1
Mus musculus [36] = assay: Licking latency was measured after 15 min treatment (at dose=40 mg/kg) by using mouse hot plate test; format: functional; procedure, shortened: as §1
Mus musculus [37] = assay: Licking latency was measured after 15 min treatment (at dose=20 mg/kg) by using mouse hot plate test; format: functional; procedure, shortened: as §1

In the case of Clc1ccc(N2C3CCC2CN(Cc2ccccc2)C3)nn1, the Licking latency (Mus musculus [1]) is reported as 15.3 s, the MNTD (Mus musculus [2]) is reported as greater than 50 mg/kg and the MAD (Mus musculus [3]) is reported as “inactive”. It also gave a Licking latency (Mus musculus [4]) of 14.8 s, a Licking latency (Mus musculus [5]) of 17.2 s and a Licking latency (Mus musculus [6]) of 17.6 s.
In the case of CN1CC[C@]23c4c5ccc(O)c4O[C@H]2[C@@H](O)C=C[C@H]3[C@H]1C5 [MORPHINE], the “Analgesic efficacy compared to epibatidine” value (Mus musculus [7]) is reported as 122%, the MNTD (Mus musculus [2]) is reported as 20 mg/kg and the “Analgesic efficacy compared to morphine” value (Mus musculus [8]) is reported as 100%. It also gave an MAD (Mus musculus [9]) of 2 mg/kg.
In the case of CSc1nc(Cl)cc(N2CC3CCC(C2)N3)n1, the “Analgesic efficacy compared to epibatidine” value (Mus musculus [7]) is reported as 182%, the Licking latency (Mus musculus [10]) is reported as 36.5 s and the MNTD (Mus musculus [2]) is reported as 30 mg/kg. The Licking latency (Mus musculus [11]) was 20.3 s, the Licking latency (Mus musculus [12]) was 40.8 s and the Licking latency (Mus musculus [13]) was 18.7 s. The Licking latency (Mus musculus [14]) was 43.8 s, the Licking latency (Mus musculus [15]) was 14.7 s and the “Analgesic efficacy compared to morphine” value (Mus musculus [8]) was 149%. The Licking latency (Mus musculus [16]) was 15.1 s, the MAD (Mus musculus [9]) was 5 mg/kg and the Licking latency (Mus musculus [17]) was 20.5 s.
Clc1ccc(N2C3CCC2CNC3)nn1 was tested, and the Licking latency (Mus musculus [18]) was 34.8 s, the “Analgesic efficacy compared to epibatidine” value (Mus musculus [7]) was 130% and the Licking latency (Mus musculus [19]) was 15.3 s. The Licking latency (Mus musculus [20]) was 23.2 s, the MNTD (Mus musculus [2]) was 30 mg/kg and the Licking latency (Mus musculus [21]) was 17 s. It also gave a Licking latency (Mus musculus [22]) of 35.5 s, a Licking latency (Mus musculus [23]) of 20.6 s and a Licking latency (Mus musculus [24]) of 15.4 s. The “Analgesic efficacy compared to morphine” value (Mus musculus [8]) was 107%, the Licking latency (Mus musculus [25]) was 22.9 s and the Licking latency (Mus musculus [16]) was 15 s. It also gave a Licking latency (Mus musculus [26]) of 12.2 s, a Licking latency (Mus musculus [27]) of 17.4 s and a Licking latency (Mus musculus [28]) of 26.4 s. It also gave an MAD (Mus musculus [9]) of 15 mg/kg.
Compound CCC(=O)N1C2CCC1CN(c1ccc(Cl)nn1)C2 has an MNTD (Mus musculus [2]) greater than 60 mg/kg, a Licking latency (Mus musculus [29]) of 18.4 s and a Licking latency (Mus musculus [30]) of 18 s. For the same compound, the Licking latency (Mus musculus [31]) was 14.5 s, the MAD (Mus musculus [32]) was “inactive” and the Licking latency (Mus musculus [33]) was 16.4 s. The Licking latency (Mus musculus [34]) was 15.6 s, the Licking latency (Mus musculus [35]) was 13.8 s and the Licking latency (Mus musculus [36]) was 17 s. For the same compound, the Licking latency (Mus musculus [37]) was 17.1 s.
In the case of Clc1cccnc1N1CC2CCC(C1)N2, the “Analgesic efficacy compared to epibatidine” value (Mus musculus [7]) is reported as 151%, the Licking latency (Mus musculus [10]) is reported as 27.5 s and the MNTD (Mus musculus [2]) is reported as 40 mg/kg. For the same compound, the Licking latency (Mus musculus [11]) was 21.3 s, the Licking latency (Mus musculus [12]) was 39.2 s and the Licking latency (Mus musculus [13]) was 18.3 s. For the same compound, the Licking latency (Mus musculus [14]) was 29.7 s, the Licking latency (Mus musculus [15]) was 13.7 s and the “Analgesic efficacy compared to morphine” value (Mus musculus [8]) was 124%. It also gave a Licking latency (Mus musculus [16]) of 15.3 s, an MAD (Mus musculus [9]) of 10 mg/kg and a Licking latency (Mus musculus [17]) of 20.3 s.
